≈ marks a conversion by molar mass, not a printed value.
Experiments:
Phytophthora sojae [1] = test: Antifungal activity against Phytophthora sojae race 1 in germinated soybean seeds assessed as lesion length at 5 mg/L after 48 hr (untreated control = 3.34 +/- 0.64 cm); type: functional
Phytophthora sojae [2] = test: Antifungal activity against Phytophthora sojae race 1 in germinated soybean seeds assessed as disease control efficacy at 10 mg/L after 48 hr relative to control; type: functional
Method in brief: (§1)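 Seeds (Hefeng-25) were surface-sterilised (10% NaOCl, 20 min), rinsed, and germinated at 30 °C until roots exceeded 10 mm, five per dish on wet filter paper. Roots received 2 mL of solution: 1% Tween 80 in water, or 25% WP in water (4/20/40 mg/L = 1/5/10 mg a.i./L). A 7 mm race 1 disk was placed on the roots and removed after 24 h. After 48 h at 28 °C, roots were rated 0–4 and disease index computed. Efficiency is relative to the inoculated Tween control. Three experiments.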

Glycine max = test: Phytotoxicity against germinated Glycine max (soybean) seeds at 10 mg/L; type: organism-based; conditions: in vivo
Phytophthora sojae [3] = test: Antifungal activity against Phytophthora sojae race 1 in germinated soybean seeds assessed as lesion length at 1 mg/L after 48 hr (untreated control = 3.34 +/- 0.64 cm); type: functional
Phytophthora sojae [4] = test: Antifungal activity against Phytophthora sojae race 1 in germinated soybean seeds assessed as root length at 10 mg/L after 48 hr (untreated control = 4.15 +/- 0.71 cm); type: functional
Phytophthora sojae [5] = test: Antifungal activity against Phytophthora sojae race 54 assessed as growth inhibition at 28 degC after 7 days (beneficial crop soybean); type: functional, organism-based; conditions: race 54, 168 h
Method in brief: (§2)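 Race-specific mycelial growth assay on carrot agar (CA) at 28 °C. Test article was dissolved in methanol, diluted with water and added to CA; a 0.2% methanol plate served as negative control. A 5 mm plug from the colony margin was centred on each plate. Colony diameters were recorded once the control was covered. Inhibition = (1 − D/Dc) × 100. EC50/EC95 came from linear regression. Run in triplicate.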

Phytophthora sojae [6] = test: Antifungal activity against Phytophthora sojae race 13 assessed as growth inhibition at 28 degC after 7 days (beneficial crop soybean); type: functional, organism-based; conditions: race 13, 168 h; method in brief: as §2
Phytophthora sojae [7] = test: Antifungal activity against Phytophthora sojae race 1 in germinated soybean seeds assessed as disease control efficacy at 1 mg/L after 48 hr relative to control; type: functional; method in brief: as §1
Phytophthora sojae [8] = test: Antifungal activity against Phytophthora sojae race 1 in germinated soybean seeds assessed as lesion length at 10 mg/L after 48 hr (untreated control = 3.34 +/- 0.64 cm); type: functional
Phytophthora sojae [9] = test: Antifungal activity against Phytophthora sojae race 4 assessed as growth inhibition at 28 degC after 7 days (beneficial crop soybean); type: functional, organism-based; conditions: race 4, 168 h; method in brief: as §2
Phytophthora sojae [10] = test: Antifungal activity against Phytophthora sojae race 1 in germinated soybean seeds assessed as disease control efficacy at 5 mg/L after 48 hr relative to control; type: functional; method in brief: as §1
Phytophthora sojae [11] = test: Antifungal activity against Phytophthora sojae race 5 assessed as growth inhibition at 28 degC after 7 days (beneficial crop soybean); type: functional, organism-based; conditions: race 5, 168 h; method in brief: as §2
Phytophthora sojae [12] = test: Antifungal activity against Phytophthora sojae race 44 assessed as growth inhibition at 28 degC after 7 days (beneficial crop soybean); type: functional, organism-based; conditions: race 44, 168 h; method in brief: as §2
Phytophthora sojae [13] = test: Antifungal activity against Phytophthora sojae race 3 assessed as growth inhibition at 28 degC after 7 days (beneficial crop soybean); type: functional, organism-based; conditions: race 3, 168 h; method in brief: as §2
Phytophthora sojae [14] = test: Antifungal activity against Phytophthora sojae race 9 assessed as growth inhibition at 28 degC after 7 days (beneficial crop soybean); type: functional, organism-based; conditions: race 9, 168 h; method in brief: as §2
Phytophthora sojae [15] = test: Antifungal activity against Phytophthora sojae race 1 in germinated soybean seeds assessed as root length at 1 mg/L after 48 hr (untreated control = 4.15 +/- 0.71 cm); type: functional
Phytophthora sojae [16] = test: Antifungal activity against Phytophthora sojae race 1 assessed as growth inhibition at 28 degC after 7 days (beneficial crop soybean); type: functional, organism-based; conditions: race 1, 168 h; method in brief: as §2
Phytophthora sojae [17] = test: Antifungal activity against Phytophthora sojae race 1 in germinated soybean seeds assessed as root length at 5 mg/L after 48 hr (untreated control = 4.15 +/- 0.71 cm); type: functional
Phytophthora sojae [18] = test: Antifungal activity against Phytophthora sojae race 1 in germinated soybean seeds assessed as disease control efficacy at 20 mg/L after 48 hr compound at 25% WP relative to control; type: functional; method in brief: as §1
Phytophthora sojae [19] = test: Antifungal activity against Phytophthora sojae race 1 in germinated soybean seeds assessed as lesion length at 40 mg/L after 48 hr compound at 25% WP (untreated control = 3.34 +/- 0.64 cm); type: functional
Phytophthora sojae [20] = test: Antifungal activity against Phytophthora sojae race 1 in germinated soybean seeds assessed as lesion length at 4 mg/L after 48 hr compound at 25% WP (untreated control = 3.34 +/- 0.64 cm); type: functional
Phytophthora sojae [21] = test: Antifungal activity against Phytophthora sojae race 1 in germinated soybean seeds assessed as root length at 4 mg/L after 48 hr compound at 25% WP (untreated control = 4.15 +/- 0.71 cm); type: functional
Phytophthora sojae [22] = test: Antifungal activity against Phytophthora sojae race 1 in germinated soybean seeds assessed as disease control efficacy at 40 mg/L after 48 hr compound at 25% WP relative to control; type: functional; method in brief: as §1
Phytophthora sojae [23] = test: Antifungal activity against Phytophthora sojae race 1 in germinated soybean seeds assessed as lesion length at 20 mg/L after 48 hr compound at 25% WP (untreated control = 3.34 +/- 0.64 cm); type: functional
Phytophthora sojae [24] = test: Antifungal activity against Phytophthora sojae race 1 in germinated soybean seeds assessed as root length at 40 mg/L after 48 hr compound at 25% WP (untreated control = 4.15 +/- 0.71 cm); type: functional
Phytophthora sojae [25] = test: Antifungal activity against Phytophthora sojae race 1 in germinated soybean seeds assessed as root length at 20 mg/L after 48 hr compound at 25% WP (untreated control = 4.15 +/- 0.71 cm); type: functional
Phytophthora sojae [26] = test: Antifungal activity against Phytophthora sojae race 1 in germinated soybean seeds assessed as disease control efficacy at 4 mg/L after 48 hr compound at 25% WP relative to control; type: functional; method in brief: as §1

Structure (SMILES): C[C@@H]1C[C@H](C)C[C@H](C)[C@@H](O)CC(=O)O[C@H]([C@@H]2CCC[C@H]2C(=O)O)C/C=C/C=C(/C#N)[C@H](O)[C@@H](C)C1 [BORRELIDIN]
- Activity (Phytophthora sojae [1]): 0.73 cm
- Efficacy (Phytophthora sojae [2]): 94.72%
- Activity (Glycine max): Non-toxic
- Activity (Phytophthora sojae [3]): 1.91 cm
- Activity (Phytophthora sojae [4]): 6.81 cm
- EC50 (Phytophthora sojae [5]): 0.0057 µg/mL (≈ 0.0116 µM)
- EC95 (Phytophthora sojae [5]): 0.021 µg/mL (≈ 0.0429 µM)
- EC50 (Phytophthora sojae [6]): 0.0057 µg/mL (≈ 0.0116 µM)
- EC95 (Phytophthora sojae [6]): 0.021 µg/mL (≈ 0.0429 µM)
- Efficacy (Phytophthora sojae [7]): 56.25%
- Activity (Phytophthora sojae [8]): 0.25 cm
- EC50 (Phytophthora sojae [9]): 0.0038 µg/mL (≈ 0.00776 µM)
- EC95 (Phytophthora sojae [9]): 0.017 µg/mL (≈ 0.0347 µM)
- Efficacy (Phytophthora sojae [10]): 80.76%
- EC50 (Phytophthora sojae [11]): 0.0052 µg/mL (≈ 0.0106 µM)
- EC95 (Phytophthora sojae [11]): 0.02 µg/mL (≈ 0.0408 µM)
- EC50 (Phytophthora sojae [12]): 0.0047 µg/mL (≈ 0.0096 µM)
- EC95 (Phytophthora sojae [12]): 0.018 µg/mL (≈ 0.0368 µM)
- EC50 (Phytophthora sojae [13]): 0.0051 µg/mL (≈ 0.0104 µM)
- EC95 (Phytophthora sojae [13]): 0.021 µg/mL (≈ 0.0429 µM)
- EC50 (Phytophthora sojae [14]): 0.0053 µg/mL (≈ 0.0108 µM)
- EC95 (Phytophthora sojae [14]): 0.02 µg/mL (≈ 0.0408 µM)
- Activity (Phytophthora sojae [15]): 6.24 cm
- EC50 (Phytophthora sojae [16]): 0.0056 µg/mL (≈ 0.0114 µM)
- EC95 (Phytophthora sojae [16]): 0.026 µg/mL (≈ 0.0531 µM)
- Activity (Phytophthora sojae [17]): 6.53 cm

Structure (SMILES): COCC(=O)N(c1c(C)cccc1C)C(C)C(=O)OC (stereo unspecified) [METALAXYL]
- Efficacy (Phytophthora sojae [18]): 71.97%
- Activity (Phytophthora sojae [19]): 0.62 cm
- Activity (Phytophthora sojae [20]): 2.57 cm
- EC50 (Phytophthora sojae [5]): 0.3 µg/mL (≈ 1.07 µM)
- EC95 (Phytophthora sojae [5]): 13.3 µg/mL (≈ 47.5 µM)
- Activity (Phytophthora sojae [21]): 6.21 cm
- EC50 (Phytophthora sojae [6]): 0.32 µg/mL (≈ 1.15 µM)
- EC95 (Phytophthora sojae [6]): 7.55 µg/mL (≈ 27 µM)
- Efficacy (Phytophthora sojae [22]): 87.7%
- Activity (Phytophthora sojae [23]): 1.34 cm
- EC50 (Phytophthora sojae [9]): 0.18 µg/mL (≈ 0.644 µM)
- EC95 (Phytophthora sojae [9]): 8.03 µg/mL (≈ 28.7 µM)
- Activity (Phytophthora sojae [24]): 6.73 cm
- Activity (Phytophthora sojae [25]): 6.48 cm
- EC50 (Phytophthora sojae [11]): 0.3 µg/mL (≈ 1.07 µM)
- EC95 (Phytophthora sojae [11]): 11.6 µg/mL (≈ 41.5 µM)
- EC50 (Phytophthora sojae [12]): 0.28 µg/mL (≈ 1 µM)
- EC95 (Phytophthora sojae [12]): 12.2 µg/mL (≈ 43.9 µM)
- EC50 (Phytophthora sojae [13]): 0.17 µg/mL (≈ 0.609 µM)
- EC95 (Phytophthora sojae [13]): 4.63 µg/mL (≈ 16.6 µM)
- Efficacy (Phytophthora sojae [26]): 45.52%
- EC50 (Phytophthora sojae [14]): 0.34 µg/mL (≈ 1.22 µM)
- EC95 (Phytophthora sojae [14]): 11.8 µg/mL (≈ 42.3 µM)
- EC50 (Phytophthora sojae [16]): 0.35 µg/mL (≈ 1.25 µM)
- EC95 (Phytophthora sojae [16]): 6.82 µg/mL (≈ 24.4 µM)

From ChEMBL document CHEMBL3046785, “Antifungal activity of borrelidin produced by a Streptomyces strain isolated from soybean” (J Agric Food Chem, 2012)
